Source: PubChem (several laboratories)
SENP1 FRET inh – blocks the human SENP1 SUMO protease catalytic domain; Q9P0U3; recombinant SENP1 catalytic domain, CyPet-SUMO1-YPet FRET cleavage; inhibition, % at 10 µM; 360,000 compounds, 0.21% hits; AID 624204;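 active means inhibition at least 30% at 10 µM, raw YFP signal under a set limit, fluorescence ratio 0.5 to 1.5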;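 further: 0% = enzyme with DMSO and 100% = no enzyme wells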
Target sequence (Q9P0U3 419-644 limits assumed): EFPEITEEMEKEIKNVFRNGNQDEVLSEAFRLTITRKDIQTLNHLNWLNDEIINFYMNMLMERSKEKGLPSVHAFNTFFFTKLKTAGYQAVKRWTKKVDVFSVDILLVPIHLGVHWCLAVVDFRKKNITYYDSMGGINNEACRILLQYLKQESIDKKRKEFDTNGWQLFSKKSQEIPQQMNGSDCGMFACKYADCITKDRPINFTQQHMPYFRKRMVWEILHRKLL
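Material – human SENP1 catalytic domain · Input – SENP1 enzyme, 20 pM final · Compound dosing – single concentration of 10 µM compound, 0.5% DMSO final · Timing – enzyme reaction for 50 min at room temperature, dark · Measured by – FRET fluorescence in CFP and YFP emission channels · Control set – no-enzyme wells low, DMSO-plus-enzyme wells high control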
ATG4B inh – inhibitors of human ATG4B cysteine protease; Q9Y4P1; ATG4B cleavage of LC3-PLA2, NBD-HPC fluorescence, 1 h; inhibition, % at 8.33 µM; 340,000 compounds, 0.51% hits
Rpn11 inh – Rpn11 (human) deubiquitinase inhibition; O00487; human 26S proteasome, Ub4-pepOG fluorescence polarization; 20S core pre-blocked with epoxomicin; inhibition, % at 20 µM; 360,000 compounds, 0.59% hits; AID 588493;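 active means inhibition at 20 µM, scaled to each plate's controls, above about 33%, limit read from the data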
TPT1 inhibitor – blocks Candida albicans tRNA 2'-phosphotransferase | recombinant caTPT1, FP RNA substrate dephosphorylation | inhibition, % at 5 µM | 300,000 compounds, 0.81% hits | AID 1962;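 active means inhibition above the mean of all tested compounds plus 3 SD, set per screening campaign, cut at about 24% in these data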;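 further: plate controls were DMSO alone for no effect and ferristatin control at 100 nM for full effect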
CSN inh – blocks human CSN-mediated cullin deneddylation. Purified CSN, SCF-Nedd8-OG deneddylation, fluorescence polarization. inhibition, % at 12.5 µM. 360,000 compounds, 0.38% hits. AID 651999;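 active means pattern-corrected inhibition above about 35%, with an unprinted fluorescence ratio check between 0.5 and 1.5, limit read from the data, passing the limit was not always enough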;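 further: 0% = enzyme with substrate and 100% = substrate without enzyme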
Target sequence (Q92905 whole entry, looked up, one chain of several): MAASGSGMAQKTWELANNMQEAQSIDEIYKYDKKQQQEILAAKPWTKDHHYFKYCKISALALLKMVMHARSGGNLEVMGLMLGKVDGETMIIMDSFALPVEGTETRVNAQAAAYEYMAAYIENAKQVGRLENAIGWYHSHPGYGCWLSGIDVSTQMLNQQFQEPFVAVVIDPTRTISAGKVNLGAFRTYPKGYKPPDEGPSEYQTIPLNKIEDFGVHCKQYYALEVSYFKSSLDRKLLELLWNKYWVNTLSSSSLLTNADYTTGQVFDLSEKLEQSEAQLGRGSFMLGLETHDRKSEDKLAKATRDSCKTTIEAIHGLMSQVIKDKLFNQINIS
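assay system = purified human Csn5 enzyme expressed in HEK293T cells | amount = 0.24 nM enzyme | buffer or medium = Tris/NaCl/DTT buffer, pH 7.5 | reagent = 10 nM SCFSkp2-Nedd8OG | compound = one concentration, 12.5 µM, 0.25% DMSO | times = 90 min reaction at room temperature | signal = FP | read-out basis = % inhibition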
HNF4A DNA FP – change in binding of human HNF4 alpha to DNA; HNF4a-FITC DNA binding, fluorescence polarization, 1 h; activity change, % at 10 µM; 360,000 compounds, 0.3% hits; AID 1224865; in the data active means activity change above about 30%, passing the limit was not always enough
TPT1 inh confirm – TPT1 (C. albicans) inhibition, confirmation. shares compounds with TPT1 inhibitor. inhibition, % at 5 µM. recombinant caTPT1, fluorescence polarization, RNase T1 coupled. AID 2149. 2,400 compounds, 74% hits;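 active means inhibition above the primary screen limit, the mean inhibition of all tested compounds plus 3 SD, cut at about 25% in these data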
RNase T1 inh – RNase T1 inhibition in TPT1 counter-screen; 2,400 compounds, 83% hits; inhibition, % at 5 µM; AID 2153; shares compounds with TPT1 inhibitor; RNase T1 cleavage, fluorescence polarization, 1536-well;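 active means inhibition above the solvent-only control well mean plus 3 SD, limit set per screening run, cut at about 23% in these data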;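 further: plate controls were DMSO wells with enzyme for no effect and wells without RNase T1 for full effect; inhibitors block cleavage so intact labeled substrate keeps polarization high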
Target sequence (P00651 whole entry, looked up): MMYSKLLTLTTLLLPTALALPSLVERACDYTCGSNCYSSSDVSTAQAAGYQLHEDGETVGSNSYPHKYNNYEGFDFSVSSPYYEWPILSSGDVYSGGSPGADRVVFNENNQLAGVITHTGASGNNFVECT
Rpn11 confirm – confirmation of human proteasome Rpn11 inhibitors. purified human 26S proteasome, Ub4-pepOG fluorescence polarization; proteasome pretreated with epoxomicin. shares compounds with Rpn11 inh. inhibition, % at 20 µM. 1,900 compounds, 29% hits
MMP-2 counter – blocks human MMP-2, flagging nonselective RPN11 hits; shares compounds with Rpn11 inh; recombinant MMP-2, FRET peptide cleavage fluorescence; inhibition, % at 20 µM; 1,900 compounds, 4% hits;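 further: human MMP-2 activated beforehand with APMA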
Thrombin inh – counter-screen for RPN11 inhibitors: inhibition of bovine thrombin; inhibition, % at 20 µM; 1,900 compounds, 13% hits; bovine thrombin cleavage of Ub4-pepOG, fluorescence polarization; shares compounds with Rpn11 inh;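 active means mean inhibition at least 40% at 20 µM, or signal 3 deviations below plate average, so some actives read negative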;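 further: plate controls were thrombin with DMSO for no effect and buffer wells lacking thrombin for full effect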
* marks the source's active call; other numbers are inactive results. Sampled rows, rich in hits. Any-hit rate of the full collection: about 2%. Unless noted, no stated cut-off is given here; in the data, active means inhibition above about 40%; inactive means the rest.

What do the screens show for `Cc1ccc(-c2cc(C(=O)N3CCCc4ccccc43)c3ccccc3n2)cc1`?
SENP1 FRET inh: 0; ATG4B inh: 0; Rpn11 inh: 6; TPT1 inhibitor: 1; CSN inh: 2; HNF4A DNA FP: 0

Results for CCOC(=O)c1cccc(NC(=O)c2c(NCc3ccccc3)[nH]c(=O)[nH]c2=O)c1 ?
SENP1 FRET inh: 1; ATG4B inh: 0; Rpn11 inh: -5; TPT1 inhibitor: -4; CSN inh: 0; HNF4A DNA FP: -1

What do the screens show for `CSc1ccccc1NC(=O)C1(C)CCN1C(=O)CCC1CCCC1` (stereo not given)?
SENP1 FRET inh: 1; Rpn11 inh: -4; CSN inh: -5; HNF4A DNA FP: -2

How did COc1ccc(/C=C2\SC(N3CCCCC3)=NC2=O)cc1OC do in these assays?
SENP1 FRET inh: -4; ATG4B inh: -13; Rpn11 inh: -13; TPT1 inhibitor: -3; CSN inh: -5; HNF4A DNA FP: -5

How did CC1C=CCC2C(=O)N(c3cccc(C(=O)Nc4ccc(F)cc4)c3)C(=O)C12 (stereo not given) do in these assays?
SENP1 FRET inh: 1; ATG4B inh: 1; Rpn11 inh: 7; TPT1 inhibitor: -1; CSN inh: 1; HNF4A DNA FP: 3

What do the screens show for `CCN(CC)c1ccc(/C=N/N=C(c2ccccc2)c2ccccc2)c(O)c1`?
SENP1 FRET inh: -26; ATG4B inh: 8; Rpn11 inh: 50*; TPT1 inhibitor: 36*; CSN inh: -9; HNF4A DNA FP: 29; TPT1 inh confirm: 98*; RNase T1 inh: 104*; Rpn11 confirm: 0; MMP-2 counter: -22; Thrombin inh: -24

How did O=C(CN1C(=O)NC2(CCCC2)C1=O)Nc1cccc(Cl)c1Cl do in these assays?
SENP1 FRET inh: 0; ATG4B inh: -4; Rpn11 inh: 3; TPT1 inhibitor: 1; CSN inh: 2; HNF4A DNA FP: -1

How did COc1ccc(CN2CC(=O)N(c3ccc(C)cc3)C2=S)cc1OC do in these assays?
SENP1 FRET inh: 2; ATG4B inh: 10; Rpn11 inh: -4; TPT1 inhibitor: -3; CSN inh: -2; HNF4A DNA FP: 2

Results for COc1cc([N+](=O)[O-])cc(/C=N/NC(=O)c2cc(-c3ccccc3)nc3ccccc23)c1O ?
SENP1 FRET inh: 50; ATG4B inh: -3; Rpn11 inh: 89*; TPT1 inhibitor: 41*; CSN inh: 24; HNF4A DNA FP: 17; TPT1 inh confirm: 29*; RNase T1 inh: 45*; Rpn11 confirm: 68*; MMP-2 counter: 31; Thrombin inh: 11

What do the screens show for `Cc1cc2nc(-c3cccc(Cl)c3)c(Cc3cccc(Cl)c3)n2c(C)c1Br`?
SENP1 FRET inh: 6; CSN inh: 7; HNF4A DNA FP: 6

How did COc1cc2ccccc2cc1C(=O)Nc1sc2c(c1C(N)=O)CCN(C(C)C)C2 do in these assays?
SENP1 FRET inh: -31; Rpn11 inh: 45*; TPT1 inhibitor: 82*; CSN inh: 33; HNF4A DNA FP: 38; TPT1 inh confirm: 54*; RNase T1 inh: 62*; Rpn11 confirm: 69*; MMP-2 counter: -53; Thrombin inh: 46*

What do the screens show for `COc1ccc(C2CC(c3ccccc3)=NN2c2ccc(N)cc2)cc1` (stereo not given)?
SENP1 FRET inh: -28; ATG4B inh: 5; Rpn11 inh: 48*; TPT1 inhibitor: 29*; CSN inh: -5; HNF4A DNA FP: 19; TPT1 inh confirm: 38*; RNase T1 inh: 51*; Rpn11 confirm: 37; MMP-2 counter: 36; Thrombin inh: 16

How did Cc1sc2nc(CSc3nnc(Cc4cccs4)n3C3CCCCC3)[nH]c(=O)c2c1C do in these assays?
SENP1 FRET inh: 9; ATG4B inh: -3; Rpn11 inh: 72*; TPT1 inhibitor: 38*; CSN inh: 15; HNF4A DNA FP: 30; TPT1 inh confirm: 66*; RNase T1 inh: 74*; Rpn11 confirm: 102*; MMP-2 counter: -7; Thrombin inh: 59*

Results for Cc1sc2nc(CSc3nc4ccccc4c(=O)n3CCCN3CCOCC3)[nH]c(=O)c2c1C ?
SENP1 FRET inh: -18; ATG4B inh: -12; Rpn11 inh: 50*; TPT1 inhibitor: 57*; CSN inh: 17; HNF4A DNA FP: 34*; TPT1 inh confirm: 67*; RNase T1 inh: 77*; Rpn11 confirm: 89*; MMP-2 counter: -33; Thrombin inh: 38

Results for CCOc1ccc(N2C(=O)S/C(=C\c3ccc(O)c(OCC)c3)C2=O)cc1 ?
SENP1 FRET inh: -31; ATG4B inh: -1; Rpn11 inh: 47*; TPT1 inhibitor: 46*; CSN inh: 2; HNF4A DNA FP: 15; TPT1 inh confirm: 58*; RNase T1 inh: 60*; Rpn11 confirm: 9; MMP-2 counter: 26; Thrombin inh: -1

Results for COc1ccc(C)cc1Nc1nc(-c2c[nH]c3ccccc23)cs1 ?
SENP1 FRET inh: -19; ATG4B inh: 2; Rpn11 inh: 42*; TPT1 inhibitor: 31*; CSN inh: 16; HNF4A DNA FP: 20; TPT1 inh confirm: 26*; RNase T1 inh: 36*; Rpn11 confirm: 8; MMP-2 counter: 28; Thrombin inh: 1

Results for Cc1cccc2sc(NC(=O)C3CCCN(S(=O)(=O)c4cccc5nonc45)C3)nc12 (stereo not given) ?
SENP1 FRET inh: 23; ATG4B inh: -6; Rpn11 inh: 58*; TPT1 inhibitor: 43*; CSN inh: 6; HNF4A DNA FP: 21; TPT1 inh confirm: 39*; RNase T1 inh: 49*; Rpn11 confirm: 41*; MMP-2 counter: -27; Thrombin inh: -19

What do the screens show for `CC(C)(C)/C(O)=C/c1nc2ccccc2[nH]c1=O`?
SENP1 FRET inh: -69; ATG4B inh: 8; Rpn11 inh: -1; TPT1 inhibitor: 0; CSN inh: -1; HNF4A DNA FP: 2
